Results gathered from unrelated publications.
Each line is one published result; the experiments were not run side by side.

The IC50 of `COc1nnc2ccc(N3CCC(c4ccc(OCCN5CCN(C)C(=O)[C@H]5C)cc4)CC3)nn12` is reported as 0.0683 µM (MP46; cell growth or viability, ATP luminescence; 72 h).
`c1ccc(-c2cc(CNc3cccc4cccnc34)on2)nc1` gave an IC50 of 13.1 µM (CAPAN-1; cell growth or viability, MTS; 72 h).
`COc1cc([C@@H]2c3cc4c(cc3[C@H](O)[C@H]3COC(=O)[C@H]23)OCO4)cc(OC)c1OC` gave an IC50 of 0.00656 µM (MP46; cell growth or viability, ATP luminescence; 72 h).
With `O=C(NO)c1ccc(Cn2cnc3c(Nc4ccc(Br)cc4F)ncnc32)cc1` the IC50 was 0.93 µM (THP-1; cell growth or viability, MTT; 72 h).
`O=C(CSc1nc2ccccc2s1)N/N=C/c1ccc(OCC(=O)Nc2ccc([N+](=O)[O-])cc2)cc1` gave an IC50 of 29.4 µM (CAPAN-1; cell growth or viability, MTS; 72 h).
With `FC(F)(F)c1cc(OCc2cc(-c3ccccn3)no2)c2ccccc2n1` the IC50 was greater than 100 µM (CAPAN-1; cell growth or viability, MTS; 72 h).
With `O=C(NO)c1ccc(Cn2cnc3c(Nc4cccc([N+](=O)[O-])c4)ncnc32)cc1` the IC50 was 0.53 µM (THP-1; cell growth or viability, MTT; 72 h).
`FC(F)(F)c1ccc(-c2cc(CNc3cccc4cccnc34)on2)cc1` has an IC50 of 19.9 µM (CAPAN-1; cell growth or viability, MTS; 72 h).
For `O=C(CSc1nc2ccccc2s1)N/N=C/c1ccc(OCC(=O)Nc2ccc(Br)cc2)cc1`, the IC50 was 10.2 µM (CAPAN-1; cell growth or viability, MTS; 72 h).
The IC50 of `COc1ccc(Nc2ncnc3c2ncn3Cc2ccc(C(=O)Nc3ccccc3N)cc2)cc1` is reported as 0.93 µM (THP-1; cell growth or viability, MTT; 72 h).
The IC50 of `Cc1[nH]c2ccccc2c1CCNCc1ccc(/C=C/C(=O)NO)cc1` is reported as 0.0277 µM (MP46; cell growth or viability, ATP luminescence; 72 h).
With `O=c1cc(OCc2cc(-c3ccccc3)no2)c2ccccc2o1` the IC50 was greater than 100 µM (CAPAN-1; cell growth or viability, MTS; 72 h).
For `CCS(=O)(=O)Nc1ccc(Oc2ccc(F)cc2F)c(-c2cn(C)c(=O)c3[nH]ccc23)c1`, the IC50 was 0.0892 µM (MP46; cell growth or viability, ATP luminescence; 72 h).
For `Cc1cc2c(C(N)=O)cccc2n1-c1nc2c(c(NCc3ccccc3)n1)CCCN2`, the IC50 was 0.6 µM (SW-620; cell growth or viability; 72 h).
`CSC(=O)c1cccc2nnsc12` has an IC50 of 10.7 µM (HepaRG; reactive oxygen species, inhibitor; 16 h).
`Nc1ccn([C@@H]2O[C@H](CO)[C@@H](O)C2(F)F)c(=O)n1` has an IC50 of 0.169 µM (MP46; cell growth or viability, ATP luminescence; 72 h).
For `COc1ccc(Nc2ncnc3c2ncn3Cc2ccc(C(=O)NO)cc2)cc1`, the IC50 was 0.42 µM (THP-1; cell growth or viability, MTT; 72 h).
`COc1cc(C2C3=C(COC3=O)N(CCO)c3cc4c(cc32)CCC4)cc(OC)c1OC` (centres unmarked) has an IC50 of 0.24 µM (SUM159; cell growth or viability, ATP luminescence; 48 h).
The IC50 of `CCNC(=O)c1cc2c(-c3cc(C(C)(C)O)ccc3Oc3c(C)cc(F)cc3C)cn(C)c(=O)c2[nH]1` is reported as 56600 µM (MP46; cell growth or viability, ATP luminescence; 72 h).
With `N#Cc1ccc(-c2cc(COc3cc(=O)oc4ccccc34)on2)cc1` the IC50 was greater than 100 µM (CAPAN-1; cell growth or viability, MTS; 72 h).
`CC1(P2(=O)CCCCC2)C=CCC=C1` has an IC50 of greater than 100 µM (SW-620; cell growth or viability, MTT; 72 h).
`O=C(CSc1nc2ccccc2s1)N/N=C/c1ccc(OCC(=O)Nc2cccc([N+](=O)[O-])c2)cc1` has an IC50 of 4.25 µM (CAPAN-1; cell growth or viability, MTS; 72 h).
With `N#Cc1ccc(-c2cc(CNc3cccc4cccnc34)on2)cc1` the IC50 was 13.1 µM (CAPAN-1; cell growth or viability, MTS; 72 h).
For `CC(C)(C)c1cc(/C=C2\SC(N)=NC2=O)cc(C(C)(C)C)c1O`, the IC50 was 0.83 µM (HepaRG; reactive oxygen species, inhibitor; 16 h).
`CCOc1ccc(Nc2c3c(nc4ccccc24)CCC3)cc1` gave an IC50 of 18.6 µM (THP-1; cell growth or viability; 72 h).
For `Cc1cc2c(C(=O)O)cccc2n1-c1nc2c(c(NCc3ccccc3)n1)CCCN2`, the IC50 was 2.1 µM (SW-620; cell growth or viability; 72 h).
With `CC1(P2(=O)CCCCC2)CCCCC1` the IC50 was greater than 100 µM (SW-620; cell growth or viability, MTT; 72 h).
With `c1ccc(-c2cc(CNc3cccc4cccnc34)on2)cc1` the IC50 was 11.4 µM (CAPAN-1; cell growth or viability, MTS; 72 h).
The IC50 of `COc1ccc(C[C@H](N)C(=O)N[C@H]2[C@@H](O)[C@H](n3cnc4c(N(C)C)ncnc43)O[C@@H]2CO)cc1` is reported as 2.03 µM (THP-1; cell growth or viability; 72 h).
The IC50 of `COC(=O)Nc1nc2ccc(C(=O)c3cccs3)cc2[nH]1` is reported as 9.61 µM (HepaRG; reactive oxygen species, inhibitor; 16 h).
`FC(F)(F)c1ccc(-c2cc(COc3cc(C(F)(F)F)nc4ccccc34)on2)cc1` has an IC50 of greater than 100 µM (CAPAN-1; cell growth or viability, MTS; 72 h).
With `Cc1noc(C)c1-c1cc(C(O)(c2ccccn2)c2ccccn2)c2nc(C3CC3)[nH]c2c1` the IC50 was 0.0712 µM (MP46; cell growth or viability, ATP luminescence; 72 h).
